Measurements from ChEMBL document CHEMBL5260843 (J Med Chem, 2019).
Activity calls are given as the source filed them. The rule behind the calls is not given here.

Legend:
[1] = Metabolic stability in human liver microsomes assessed as intrinsic clearance; type: ADME, Microsome; settings: read-out: CLH
[2] = molecular target: CDK2/Cyclin A2 (Homo sapiens) (UniProt P24941+P20248); assay: Inhibition of GST-tagged human CDK2/Cyclin A2 expressed in baculovirus infected Sf9 cells using 5-FAM-QSPKKG-CONH2 as substrate at 10 uM incubated for 60 mins in presence of ATP relative to control
Outline: (§1)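 CDK/cyclin complexes were assayed with 3 μM 5-FAM peptide substrate. ATP was 20 μM for CDK1, 30 μM for CDK2, 280 μM for CDK4, 800 μM for CDK6 and 10 μM for CDK9. Buffer was 50 mM HEPES pH 7.5, 0.0015% Brij-35, 10 mM MgCl2 and 2 mM DTT. Reactions ran 60 min at 28 °C and were stopped with EDTA. Caliper conversion values were converted to % inhibition.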

MGC-803 [3] = assay: Inhibition of cullin3 neddylation in UBC/DCN1 overactivated human MGC-803 cells at 3 uM incubated for 24 hrs by Western blot analysis; type: cell-based
Outline: (§2)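 Cells in 6-well plates were exposed to compound for 24 h. MGC-803 were grown in DMEM and KYSE70 in RPMI 1640, both with 10% FBS at 37 °C and 5% CO2. Lysates were made in RIPA with protease inhibitors and quantified by BCA. 30 μg protein was run on 8% SDS-PAGE and blotted to nitrocellulose. Primary antibodies were applied overnight at 4 °C, then HRP secondaries, with ECL and film detection. GAPDH was the loading control. Run three times.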

MGC-803 [4] = assay: Induction of p21 accumulation in human MGC-803 cells incubated for 24 hrs by Western blot analysis; type: functional, cell-based; settings: dose 1-10 µM; outline: as §2
Cullin-5 (Homo sapiens) [5] = molecular target: T1, Cullin-5 (Homo sapiens) (UniProt Q93034); assay: Inhibition of cullin5 neddylation in human KYSE-70 cells at 0.3 to 10 uM incubated for 24 hrs by Western blot analysis; type: cell-based; settings: KYSE-70 cell line, dose 0.3-10 µM; outline: as §2
T1 sequence (whole entry): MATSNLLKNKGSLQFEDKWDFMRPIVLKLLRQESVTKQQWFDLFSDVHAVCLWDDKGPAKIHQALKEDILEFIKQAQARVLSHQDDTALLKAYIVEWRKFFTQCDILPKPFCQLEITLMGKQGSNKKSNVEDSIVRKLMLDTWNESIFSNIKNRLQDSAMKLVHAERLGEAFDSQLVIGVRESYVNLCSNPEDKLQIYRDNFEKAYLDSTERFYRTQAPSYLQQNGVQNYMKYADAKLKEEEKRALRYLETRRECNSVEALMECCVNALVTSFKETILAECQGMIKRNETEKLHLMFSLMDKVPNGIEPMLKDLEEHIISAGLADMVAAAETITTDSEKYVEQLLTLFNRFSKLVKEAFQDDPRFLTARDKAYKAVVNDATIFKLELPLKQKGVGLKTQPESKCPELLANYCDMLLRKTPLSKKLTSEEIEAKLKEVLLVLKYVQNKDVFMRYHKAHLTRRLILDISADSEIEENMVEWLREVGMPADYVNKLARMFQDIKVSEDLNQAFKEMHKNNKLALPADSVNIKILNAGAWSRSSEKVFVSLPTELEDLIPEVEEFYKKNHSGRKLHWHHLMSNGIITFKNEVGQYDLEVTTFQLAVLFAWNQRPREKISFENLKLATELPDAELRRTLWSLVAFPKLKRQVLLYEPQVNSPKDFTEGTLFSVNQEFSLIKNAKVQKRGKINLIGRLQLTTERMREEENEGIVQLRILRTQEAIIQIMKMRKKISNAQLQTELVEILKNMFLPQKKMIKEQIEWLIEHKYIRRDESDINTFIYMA

Cullin-4B (Homo sapiens) [6] = molecular target: Cullin-4B (Homo sapiens) (UniProt Q13620); assay: Inhibition of cullin4B neddylation in UBC/DCN1 overactivated human MGC-803 cells at 0.3 to 10 uM incubated for 24 hrs by Western blot analysis; type: cell-based; settings: dose 0.3-10 µM; outline: as §2
KYSE-70 = assay: Induction of p21 accumulation in human KYSE-70 cells incubated for 24 hrs by Western blot analysis; type: functional, cell-based; settings: dose 0.3-10 µM; outline: as §2
KYSE-70 cell line [7] = assay: Inhibition of cullin2 neddylation in human KYSE-70 cells at 0.3 to 10 uM incubated for 24 hrs by Western blot analysis; type: cell-based; settings: dose 0.3-10 µM; outline: as §2
[8] = Metabolic stability in human liver microsomes assessed as half life; type: ADME, Microsome
[9] = molecular target: CDK6/cyclin D3 (Homo sapiens) (UniProt P30281+Q00534); assay: Inhibition of full length human CDK6/N-terminal GST fused human cyclinD3 expressed in baculovirus expression system using 5-FAMIPTSPITTTYFFFKKK-COOH as substrate at 10 uM incubated for 60 mins in presence of ATP relative to control; outline: as §1
Cullin-4B (Homo sapiens) [10] = molecular target: Cullin-4B (Homo sapiens) (UniProt Q13620); assay: Inhibition of cullin4B neddylation in human KYSE-70 cells at 0.3 to 10 uM incubated for 24 hrs by Western blot analysis; type: cell-based; settings: KYSE-70 cell line, dose 0.3-10 µM; outline: as §2
[11] = molecular target: T2, DCN1-like protein 1/NEDD8-conjugating enzyme Ubc12 (Homo sapiens) (UniProt Q96GG9+P61081); settings: dose 500.0 nM, time 1.0 hrs
Cullin-5 (Homo sapiens) [12] = molecular target: T1, Cullin-5 (Homo sapiens); assay: Inhibition of cullin5 neddylation in UBC/DCN1 overactivated human MGC-803 cells at 0.3 to 10 uM incubated for 24 hrs by Western blot analysis; type: cell-based; settings: dose 0.3-10 µM; outline: as §2
Cullin-4A (Homo sapiens) = Cullin-4A (Homo sapiens) (UniProt Q13619); assay: Inhibition of cullin4A neddylation in UBC/DCN1 overactivated human MGC-803 cells at 0.3 to 10 uM incubated for 24 hrs by Western blot analysis; type: cell-based; settings: dose 0.3-10 µM; outline: as §2
MGC-803 [13] = assay: Induction of p27 accumulation in human MGC-803 cells incubated for 24 hrs by Western blot analysis; type: functional, cell-based; settings: dose 1-10 µM; outline: as §2
[14] = molecular target: T2, DCN1-like protein 1/NEDD8-conjugating enzyme Ubc12 (Homo sapiens); settings: dose 500.0 nM, time 1.0 hrs; remark: listed apart in the source
[15] = molecular target: DCN1-like protein 1/NEDD8-conjugating enzyme Ubc12 (Homo sapiens, UniProt Q96GG9); assay: Inhibition of GST-tagged DCN1 PONY domain (unknown origin)/human N-terminal acetylated UBC12 (1 to 12 residues) protein-protein interaction incubated for 1 hr by HTRF analysis; type: protein assay
[16] = Metabolic stability in dog liver microsomes assessed as half life; type: ADME, Canis lupus familiaris, Microsome
[17] = molecular target: CDK4/Cyclin D3 (Homo sapiens) (UniProt P11802+P30281); assay: Inhibition of full length human CDK4/N-terminal GST fused human cyclinD3 expressed in baculovirus expression system using 5-FAMIPTSPITTTYFFFKKK-COOH as substrate at 10 uM incubated for 60 mins in presence of ATP relative to control; outline: as §1
KYSE-70 cell line [18] = assay: Inhibition of cullin3 neddylation in human KYSE-70 cells incubated for 24 hrs by Western blot analysis; type: cell-based; settings: dose 0.3-10 µM; outline: as §2
[19] = molecular target: Cyclin-dependent kinase 1/cyclin B (Homo sapiens) (UniProt P06493+P14635+Q8WWL7+O95067); assay: Inhibition of C-terminal His6 tagged human full length CDK1/N-terminal GST-tagged human full length Cyclin B expressed in baculovirus infected Sf21 cells using 5-FAM-QSPKKG-CONH2 as substrate at 10 uM incubated for 60 mins in presence of ATP relative to control; outline: as §1

Chain of Cullin-4B (Homo sapiens) (Q13620 whole entry): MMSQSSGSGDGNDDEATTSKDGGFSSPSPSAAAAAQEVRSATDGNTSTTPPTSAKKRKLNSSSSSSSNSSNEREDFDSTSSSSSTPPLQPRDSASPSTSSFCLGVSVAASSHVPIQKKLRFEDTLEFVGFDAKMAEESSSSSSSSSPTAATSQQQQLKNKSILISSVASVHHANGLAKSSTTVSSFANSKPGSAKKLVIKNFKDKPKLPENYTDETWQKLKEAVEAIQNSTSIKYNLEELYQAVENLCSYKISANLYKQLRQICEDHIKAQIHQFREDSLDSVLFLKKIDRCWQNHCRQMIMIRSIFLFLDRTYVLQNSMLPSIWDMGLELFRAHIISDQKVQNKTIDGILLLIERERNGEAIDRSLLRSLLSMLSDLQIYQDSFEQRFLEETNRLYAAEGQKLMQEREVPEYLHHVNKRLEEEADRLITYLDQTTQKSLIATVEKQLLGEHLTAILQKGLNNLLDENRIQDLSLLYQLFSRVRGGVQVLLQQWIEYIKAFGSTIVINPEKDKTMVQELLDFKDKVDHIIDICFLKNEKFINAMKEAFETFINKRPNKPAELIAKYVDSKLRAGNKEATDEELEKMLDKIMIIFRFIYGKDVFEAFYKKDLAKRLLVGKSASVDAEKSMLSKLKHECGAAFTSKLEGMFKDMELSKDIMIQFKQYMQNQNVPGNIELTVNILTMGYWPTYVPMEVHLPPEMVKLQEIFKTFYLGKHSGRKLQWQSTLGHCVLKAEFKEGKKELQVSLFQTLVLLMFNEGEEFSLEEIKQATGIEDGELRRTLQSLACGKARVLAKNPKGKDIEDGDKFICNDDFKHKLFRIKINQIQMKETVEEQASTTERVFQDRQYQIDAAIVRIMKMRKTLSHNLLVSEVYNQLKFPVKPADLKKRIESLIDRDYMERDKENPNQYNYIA
T2 sequence (P61081 whole entry, looked up): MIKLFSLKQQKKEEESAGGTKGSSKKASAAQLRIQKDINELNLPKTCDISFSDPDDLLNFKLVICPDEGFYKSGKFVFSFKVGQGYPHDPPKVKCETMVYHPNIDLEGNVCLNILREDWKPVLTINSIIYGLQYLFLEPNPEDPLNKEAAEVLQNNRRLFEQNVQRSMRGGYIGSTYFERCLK
T2 sequence (Q96GG9 whole entry, looked up): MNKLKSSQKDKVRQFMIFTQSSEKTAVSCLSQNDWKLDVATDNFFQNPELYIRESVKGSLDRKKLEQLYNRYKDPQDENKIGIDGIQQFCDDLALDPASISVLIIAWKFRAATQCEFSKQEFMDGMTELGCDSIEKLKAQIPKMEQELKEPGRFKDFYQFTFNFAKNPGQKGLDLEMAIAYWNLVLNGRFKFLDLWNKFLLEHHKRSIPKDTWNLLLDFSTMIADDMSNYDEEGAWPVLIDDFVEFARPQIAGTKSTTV
Chain of DCN1-like protein 1/NEDD8-conjugating enzyme Ubc12 (Q96GG9 whole entry, the tested form may be a part): as the sequence (Q96GG9 whole entry, looked up) above
Chain of DCN1-like protein 1/NEDD8-conjugating enzyme Ubc12 (P61081 whole entry, further chain, the tested form may be a part): as the sequence (P61081 whole entry, looked up) above
Chain of Cullin-4A (Homo sapiens) (Q13619 whole entry): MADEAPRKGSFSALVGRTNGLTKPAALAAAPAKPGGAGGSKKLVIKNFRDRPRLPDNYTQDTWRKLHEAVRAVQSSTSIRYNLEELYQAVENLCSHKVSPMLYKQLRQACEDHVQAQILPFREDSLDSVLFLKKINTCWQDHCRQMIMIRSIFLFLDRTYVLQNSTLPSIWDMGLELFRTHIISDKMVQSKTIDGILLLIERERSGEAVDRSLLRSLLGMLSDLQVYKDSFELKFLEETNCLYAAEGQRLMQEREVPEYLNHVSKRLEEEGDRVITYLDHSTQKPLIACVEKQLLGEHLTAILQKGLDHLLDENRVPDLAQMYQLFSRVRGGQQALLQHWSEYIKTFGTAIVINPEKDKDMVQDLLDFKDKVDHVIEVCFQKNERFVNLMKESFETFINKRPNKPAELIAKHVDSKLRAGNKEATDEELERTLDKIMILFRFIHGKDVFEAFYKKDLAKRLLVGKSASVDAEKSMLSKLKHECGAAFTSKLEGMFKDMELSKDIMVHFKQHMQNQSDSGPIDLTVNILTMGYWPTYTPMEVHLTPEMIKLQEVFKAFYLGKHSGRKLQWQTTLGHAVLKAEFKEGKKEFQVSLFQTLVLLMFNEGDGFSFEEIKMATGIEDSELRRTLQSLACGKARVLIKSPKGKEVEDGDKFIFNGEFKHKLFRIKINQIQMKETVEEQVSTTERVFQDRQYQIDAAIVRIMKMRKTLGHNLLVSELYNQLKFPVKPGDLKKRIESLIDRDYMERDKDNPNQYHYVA

CLint scaled [1]: > 348 mL/min/kg
inhibition [2]: 20.5%
inhibition (Cullin-5 (Homo sapiens) [5]): inactive
inhibition (Cullin-4B (Homo sapiens) [6]): inactive
half-life [8]: < 5 min
inhibition [9]: 21.8%
inhibition (Cullin-4B (Homo sapiens) [10]): inactive
inhibition [11]: Active
inhibition (Cullin-5 (Homo sapiens) [12]): inactive
inhibition (Cullin-4A (Homo sapiens)): inactive
inhibition [14]: Active
IC50 [15]: 11 nM
half-life [16]: < 5 min
inhibition [17]: 4.8%
inhibition [19]: 9.6%
Structure (SMILES): Cc1cc(Sc2nnnn2CCN(C)C)n2nc(SCc3ccc(Cl)cc3)nc2n1.Cl
inhibition (MGC-803 [3]): Active
Activity (MGC-803 [4]): Dose-Dependent Effect
Activity (KYSE-70): Dose-Dependent Effect
inhibition (KYSE-70 cell line [7]): inactive
Activity (MGC-803 [13]): Dose-Dependent Effect
inhibition (KYSE-70 cell line [18]): Dose-Dependent Effect
